Sampled rows, rich in hits. Any-hit rate of the full collection: about 2.5%.
SENP7 inh: inhibitors of human SENP7 protease; Q9BQF6; recombinant SENP7, Z-RLRGG-aminoluciferin luminescence, 40 min; inhibition, % at 5 µM; hit rate 1.5% among 330,000;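 active means inhibition above about 50% at the single test dose, limit read from the data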;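 further: plate controls were DMSO with enzyme for no effect and no enzyme buffer wells for full effect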
Target sequence (Q9BQF6 706-1050 limits assumed): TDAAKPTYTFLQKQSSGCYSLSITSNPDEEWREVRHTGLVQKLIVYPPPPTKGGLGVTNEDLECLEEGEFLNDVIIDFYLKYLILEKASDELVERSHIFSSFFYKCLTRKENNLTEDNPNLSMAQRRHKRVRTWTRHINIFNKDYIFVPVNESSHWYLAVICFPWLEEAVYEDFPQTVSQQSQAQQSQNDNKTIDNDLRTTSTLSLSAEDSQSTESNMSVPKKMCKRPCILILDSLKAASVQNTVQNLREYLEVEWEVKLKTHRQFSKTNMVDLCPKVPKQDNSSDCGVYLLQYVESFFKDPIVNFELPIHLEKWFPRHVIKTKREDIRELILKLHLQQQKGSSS
SENP1 FRET inh: SENP1 (human) catalytic domain inhibition. Q9P0U3. recombinant SENP1 catalytic domain, CyPet-SUMO1-YPet FRET cleavage. inhibition, % at 10 µM. hit rate 0.21% among 360,000. AID 624204;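 active means inhibition at least 30% at 10 µM, raw YFP signal under a set limit, fluorescence ratio 0.5 to 1.5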;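 further: 0% = enzyme with DMSO and 100% = no enzyme wells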
Target sequence (Q9P0U3 419-644 limits assumed): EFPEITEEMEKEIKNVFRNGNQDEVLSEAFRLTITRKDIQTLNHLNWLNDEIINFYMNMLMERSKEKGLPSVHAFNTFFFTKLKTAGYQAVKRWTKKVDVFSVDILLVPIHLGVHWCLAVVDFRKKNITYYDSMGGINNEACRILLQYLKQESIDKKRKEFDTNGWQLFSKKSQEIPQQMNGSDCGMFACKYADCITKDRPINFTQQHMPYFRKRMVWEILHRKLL
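Test system: recombinant human SENP1 catalytic domain, His6-tagged / Medium: pH 8 Tris buffer with EDTA, NaCl, BME, BSA, NP40, catalase / Also added: SUMO1 FRET substrate flanked by Cypet and Ypet, 25 nM / Times: 50 min reaction at room temperature / Signal: FRET, CFP and YFP emission / Control set: no-enzyme low control and enzyme-plus-DMSO high control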
SENP8 block-1: SENP8 protease inhibition. Q96LD8. purified SENP8, Z-RLRGG-aminoluciferin cleavage, luminescence. inhibition, % at 10 µM. hit rate 1.2% among 330,000; in the data active means inhibition above about 50%
SENP6 block: inhibitors of human SENP6 protease; hit rate 1.8% among 330,000; AID 2599; Recombinant SENP6 catalytic domain, aminoluciferin luminescence; Q9GZR1; inhibition, % at 10 µM;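 active means inhibition above about 50% at the single tested dose, limit read from the data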;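 further: plate controls were DMSO wells with enzyme for no effect and DMSO wells lacking enzyme for full effect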
SENP8 block-2: inhibitors of human SENP8 protease | Q96LD8 | hit rate 0.64% among 360,000 | recombinant SENP8, Nedd8 substrate fluorescence | inhibition, % at 20 µM; in the data active means inhibition mostly above about 40%, no sharp cut-off; inactive means mostly below about 27%
SENP8 confirm: confirmation of human SENP8 protease inhibitors. shares compounds with SENP7 inh. Recombinant SENP8, Z-RLRGG-aminoluciferin luminescence, 60 min. inhibition, % at 12.5 µM. hit rate 40% among 6,200;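 active means mean inhibition across replicates above about 50%, limit read from the data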
SENP6 confirm: confirmation of human SENP6 protease inhibitors. shares compounds with SENP7 inh. recombinant SENP6, Z-RLRGG-aminoluciferin luminescence. inhibition, % at 12.5 µM. hit rate 58% among 6,200
SENP7 confirm: confirmation of human SENP7 protease inhibitors. shares compounds with SENP7 inh. inhibition, % at 12.5 µM. recombinant SENP7, Z-RLRGG-aminoluciferin luminescence, 40 min. hit rate 69% among 6,200
Casp3 SENP sel: inhibits human caspase-3 in SENP selectivity test | purified caspase-3, Z-DEVD-aminoluciferin luminescence, 60 min | AID 488918 | shares compounds with SENP7 inh | hit rate 60% among 6,200 | inhibition, % at 12.5 µM;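 active means mean inhibition above about 50%, limit read from the data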;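 further: plate controls were enzyme with DMSO for no effect and wells without caspase-3 for full effect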
SENP luc ctr: counter-screen for SENP inhibitors: luminescence interference. shares compounds with SENP7 inh. Pre-incubated SENP8/Z-RLRGG-aminoluciferin, luciferase luminescence interference. inhibition, % at 12.5 µM. hit rate 39% among 6,200. AID 488919;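 active means mean inhibition above about 50% when retested at one dose, limit read from the data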;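 further: plate controls were DMSO wells with completed reaction for no effect and substrate without enzyme for full effect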
Numbers without * were called inactive; i = inactive; x = not tested or not shown.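 How the source made its calls, unless noted: active means mean inhibition above about 50% in the one-dose retest (limit read from the data); inactive means the rest.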

SMILES	SENP7 inh	SENP1 FRET inh	SENP8 block-1	SENP6 block	SENP8 block-2	SENP8 confirm	SENP6 confirm	SENP7 confirm	Casp3 SENP sel	SENP luc ctr
Cn1c(O)c(C=Nc2ccc(Br)cc2)c(=O)n(C)c1=O	26	0	50*	59*	-157	2	3	14	0	4
Cc1ccc(C(O)(C(=O)OC(C)C)C(O)c2ccccc2)cc1 (stereo unspecified)	x	3	x	x	15	x	x	x	x	x
COc1ccc(OC)c(N2C(=O)NC(=O)/C(=C\c3ccc([N+](=O)[O-])s3)C2=O)c1	0	7	10	51*	48*	14	33	14	6	4
C=CCN(CC#CCOc1ccccc1OC)CC=C	1	x	-2	-38	x	x	x	x	x	x
O=[N+]([O-])c1cc(F)c(N2CCCC2)cc1Br	1	0	-2	-9	13	x	x	x	x	x
CCCCCSc1cc(O)c(C(CNC)C(C)C)cc1OC (stereo unspecified)	-10	0	-10	-7	8	x	x	x	x	x
O=C1NC(=O)N(c2ccccc2)C(=O)/C1=C\c1ccc([N+](=O)[O-])s1	20	x	17	20	x	x	x	x	x	x
COCCCn1c(N)c(C(=O)NCc2ccco2)c2nc3ccccc3nc21	87*	x	90*	93*	x	15	26	17	-1	-1
CCOC(=O)c1cccc(NC(=O)c2c(O)[nH]c(=O)[nH]c2=O)c1	51*	0	27	58*	7	48	41	81*	73*	45
COc1ccc(N2CCN(C(CNC(=O)Oc3ccccc3)c3cccnc3)CC2)cc1 (stereo unspecified)	71*	-2	1	8	7	-12	-2	-7	2	3
CCC(C)NC(=O)c1c(N)n(CCCOC)c2nc3ccccc3nc12 (stereo unspecified)	90*	-30	92*	86*	-265	40	83*	74*	16	18
c1ccc(N2[C@@H]3CC[C@H]2c2ccncc2C3)cc1	x	2	x	x	2	x	x	x	x	x
CC1CN(c2ccc([N+](=O)[O-])c3cccnc23)CC(C)N1 (stereo unspecified)	-1	-52	-3	4	39	x	x	x	x	x
COc1cc([N+](=O)[O-])c2ncccc2c1[N+](=O)[O-]	x	2	x	x	30	x	x	x	x	x
Oc1cc(O)cc(/C=C/c2ccc(O)cc2O)c1	40	-3	46	70*	-499	62*	62*	87*	59*	77*
CCOC(=O)C1(CCc2ccccc2)CCN(Cc2ccc(NC(C)=O)cc2)CC1	-3	-1	-7	-9	15	x	x	x	x	x
OCC[n+]1c2ccccc2nc2ccc(N3CCOCC3)cc21	22	0	38	52*	31	49	68*	40	48	18
CN1CCN(c2c(F)cc([N+](=O)[O-])c(N)c2Br)CC1	-4	3	-3	-8	25	x	x	x	x	x
CC(=NCC1CCCO1)c1c(O)n(C)c(=O)n(C)c1=O (stereo unspecified)	-1	0	-8	-16	8	x	x	x	x	x
CC(C)(C)n1cc(C(=O)c2ccc3ccccc3c2O)cn1	68*	6	57*	-33	9	18	15	2	11	14
COCCCn1c(N)c(C(=O)Nc2sc3c(c2C(=O)OC)CCCC3)c2nc3ccccc3nc21	71*	-25	89*	91*	-269	1	7	16	7	3
O=c1[nH]c(O)c(N=Nc2ccc3c(c2)OCCO3)c(=O)[nH]1	1	39*	-14	19	-25	x	x	x	x	x
CNC(=O)Oc1ccc(-c2cn3cc(Cl)ccc3n2)cc1	67*	0	64*	78*	-333	37	37	75*	72*	21
CN(C)C(=O)Oc1ccc(OCc2nc3ccccc3[nH]2)cc1	95*	0	-6	91*	14	94*	94*	100*	96*	93*
N#CC(C#N)=Cc1ccc(O)c(O)c1	8	-70	-7	-5	20	x	x	x	x	x
SMILES	SENP7 inh	SENP1 FRET inh	SENP8 block-1	SENP6 block	SENP8 block-2	SENP8 confirm	SENP6 confirm	SENP7 confirm	Casp3 SENP sel	SENP luc ctr
Brc1ccc(CN2CCNCC2)s1	-2	0	-4	-8	8	x	x	x	x	x
CCN(CC)C(=O)c1ccc2c(c1)C1C(Cl)C(Sc3ccccc3[N+](=O)[O-])CC1C(C(=O)O)N2 (stereo unspecified)	6	-7	14	12	44*	x	x	x	x	x
O=C1c2ccccc2-c2cc3ccccc3cc21	x	27	x	x	-5	x	x	x	x	x
O=P(Oc1ccccc1)(Oc1ccccc1)N1CCOCC1	x	2	x	x	-1	x	x	x	x	x
CCC(C)NC(=O)c1c(N)n(Cc2ccc3c(c2)OCO3)c2nc3ccccc3nc12 (stereo unspecified)	68*	-18	92*	90*	i	2	11	11	-3	3
COc1ccc2c3c([nH]c2c1)C(C)NCC3 (stereo unspecified)	10	-20	-9	-20	-190	x	x	x	x	x
Cc1cc(C(=O)N=Nc2c(O)n(C)c3ccccc23)c(C)o1	90*	3	79*	91*	28	54*	56*	48	5	10
CCC1(CCC(C)C)C(=O)NC(=O)N(c2ccccc2)C1=O (stereo unspecified)	x	-1	x	x	8	x	x	x	x	x
Nc1ccccc1C(=O)OCCOc1ccccc1	95*	1	86*	90*	i	92*	92*	99*	81*	90*
O=C(CCc1ccccc1)N1Cc2cc(N3CCCCC3)ccc2-n2nncc2C1	x	-7	x	x	-37	x	x	x	x	x
Nc1c2c(nc3sc4c(c13)CCCCC4)CCCC2	19	1	35	54*	13	42	34	67*	46	17
CCC(C)NC(=O)c1c(N)n(CC2CCCO2)c2nc3ccccc3nc12 (stereo unspecified)	72*	-20	83*	88*	-270	7	41	34	9	6
Nc1c(C(=O)NCCN2CCOCC2)c2nc3ccccc3nc2n1Cc1ccccc1	6	-30	0	25	-425	x	x	x	x	x
O=P1(Oc2ccccc2)C[C@@H](O)[C@@H](O)[C@H](COCc2ccccc2)O1 (stereo partly specified)	0	2	-1	2	25	x	x	x	x	x

Bioassay records from PubChem BioAssay.
